Laboratory results from ChEMBL document CHEMBL4219021, “Discovery of a Small-Molecule Degrader of Bromodomain and Extra-Terminal (BET) Proteins with Picomolar Cellular Potencies and Capable of Achieving Tumor Regression” (J Med Chem, 2018).
Calls of active or inactive are those of the source. The rule behind the calls is not given here.

Columns and labels:
[1] = molecular target: T1, Protein cereblon/Bromodomain-containing protein 4/Cullin-4A (Homo sapiens) (UniProt O60885+Q96SW2+Q13619); test: Induction of cereblon/cullin 4A-mediated BRD4 degradation in human RS4:11 cells after 3 hrs by Western blot method; assay type: cell-based
Outline: (§1)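 Western blot of RS4;11 cells (2 × 10⁶ cells/well) in RPMI 1640 with 10% FBS, 37 °C, 5% CO₂, used within three months of thawing. Compound exposure was 3 h or 24 h at the indicated concentrations. Cells were lysed in RIPA with protease inhibitors, and BRD2, BRD3 and BRD4 were detected with specific antibodies, with GAPDH as loading control.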

[2] = system: Mus musculus; test: In vivo induction of cereblon/cullin 4A-mediated BRD4 degradation in tumor of SCID mouse xenografted with human RS4:11 cells at 5 mg/kg, iv administered as single dose measured after 24 hrs by Western blot method; assay type: functional, organism-based
Outline: (§2)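 SCID mice bearing subcutaneous RS4;11 tumors received a single 5 mg/kg iv dose. Sacrificed at 1, 3, 6 and 24 h, with vehicle controls at 6 h, two mice per time point. Tumors ground in liquid nitrogen and lysed in CHAPS buffer, then immunoblotted for BRD2/3/4, c-Myc, PARP/cleaved PARP and caspase-3/cleaved caspase-3. Actin served as loading control.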

[3] = molecular target: T2, Protein cereblon/Bromodomain-containing protein 3/Cullin-4A (Homo sapiens) (UniProt Q15059+Q96SW2+Q13619); test: Induction of cereblon/cullin 4A-mediated BRD3 degradation in human RS4:11 cells at 0.1 nM after 24 hrs by Western blot method; assay type: cell-based; outline: as §1
T2 sequence (Q13619 whole entry, looked up): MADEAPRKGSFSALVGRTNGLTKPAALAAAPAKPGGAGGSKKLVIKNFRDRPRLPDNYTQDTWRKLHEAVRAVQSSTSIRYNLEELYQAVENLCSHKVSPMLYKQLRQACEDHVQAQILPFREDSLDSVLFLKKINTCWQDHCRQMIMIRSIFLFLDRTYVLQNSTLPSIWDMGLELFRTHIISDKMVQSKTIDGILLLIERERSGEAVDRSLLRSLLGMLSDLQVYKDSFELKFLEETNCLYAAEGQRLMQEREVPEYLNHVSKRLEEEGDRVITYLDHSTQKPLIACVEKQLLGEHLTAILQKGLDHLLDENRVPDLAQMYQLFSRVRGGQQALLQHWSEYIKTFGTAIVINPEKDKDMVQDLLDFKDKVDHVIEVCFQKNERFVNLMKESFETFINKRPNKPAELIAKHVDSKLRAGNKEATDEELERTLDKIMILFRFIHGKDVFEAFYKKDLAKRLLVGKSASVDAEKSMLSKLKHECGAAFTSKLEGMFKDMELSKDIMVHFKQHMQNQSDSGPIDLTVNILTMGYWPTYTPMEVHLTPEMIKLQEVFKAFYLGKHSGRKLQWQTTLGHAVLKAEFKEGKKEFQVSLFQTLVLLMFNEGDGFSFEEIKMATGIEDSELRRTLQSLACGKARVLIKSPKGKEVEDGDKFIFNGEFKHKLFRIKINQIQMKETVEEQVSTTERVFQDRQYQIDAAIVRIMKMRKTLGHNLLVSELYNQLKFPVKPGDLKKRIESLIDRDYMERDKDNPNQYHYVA
T2 sequence (Q15059 whole entry, looked up): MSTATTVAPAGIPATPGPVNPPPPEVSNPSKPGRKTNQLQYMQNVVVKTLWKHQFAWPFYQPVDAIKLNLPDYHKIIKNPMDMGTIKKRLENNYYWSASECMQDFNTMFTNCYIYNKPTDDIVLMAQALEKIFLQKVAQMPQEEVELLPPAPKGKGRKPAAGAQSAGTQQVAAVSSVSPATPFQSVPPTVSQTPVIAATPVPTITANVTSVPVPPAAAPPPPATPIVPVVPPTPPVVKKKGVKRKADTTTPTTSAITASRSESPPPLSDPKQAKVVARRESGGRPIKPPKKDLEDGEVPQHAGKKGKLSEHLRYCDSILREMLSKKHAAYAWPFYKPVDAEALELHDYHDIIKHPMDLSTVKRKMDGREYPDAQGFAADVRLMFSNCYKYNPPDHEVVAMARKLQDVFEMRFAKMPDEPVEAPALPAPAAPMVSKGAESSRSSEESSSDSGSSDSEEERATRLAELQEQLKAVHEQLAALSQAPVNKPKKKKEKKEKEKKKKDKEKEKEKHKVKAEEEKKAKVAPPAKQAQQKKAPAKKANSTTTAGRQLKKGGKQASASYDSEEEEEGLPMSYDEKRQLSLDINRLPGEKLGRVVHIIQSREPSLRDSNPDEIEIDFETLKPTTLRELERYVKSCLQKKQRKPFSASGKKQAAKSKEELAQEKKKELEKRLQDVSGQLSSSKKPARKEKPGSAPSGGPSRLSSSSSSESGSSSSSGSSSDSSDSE
T2 sequence (Q96SW2 whole entry, looked up): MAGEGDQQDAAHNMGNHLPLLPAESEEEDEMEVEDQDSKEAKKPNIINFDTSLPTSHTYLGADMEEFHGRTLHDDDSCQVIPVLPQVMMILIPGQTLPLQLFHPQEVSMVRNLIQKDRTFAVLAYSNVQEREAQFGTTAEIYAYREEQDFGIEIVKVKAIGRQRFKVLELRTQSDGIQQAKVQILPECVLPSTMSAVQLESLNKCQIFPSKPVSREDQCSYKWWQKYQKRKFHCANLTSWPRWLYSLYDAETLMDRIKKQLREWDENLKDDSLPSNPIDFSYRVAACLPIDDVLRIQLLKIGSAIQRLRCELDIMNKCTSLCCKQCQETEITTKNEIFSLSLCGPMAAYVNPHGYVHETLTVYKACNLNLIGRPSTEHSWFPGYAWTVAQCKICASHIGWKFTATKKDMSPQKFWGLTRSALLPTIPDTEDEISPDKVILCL

[4] = molecular target: T1, Protein cereblon/Bromodomain-containing protein 4/Cullin-4A (Homo sapiens); test: Induction of cereblon/cullin 4A-mediated BRD4 degradation in human RS4:11 cells at 0.03 nM after 24 hrs by Western blot method; assay type: cell-based; outline: as §1
[5] = molecular target: T1, Protein cereblon/Bromodomain-containing protein 4/Cullin-4A (Homo sapiens); test: Induction of cereblon/cullin 4A-mediated BRD4 degradation in human RS4:11 cells at 1 nM after 3 hrs in presence of cereblon inhibitor lenalidomide by Western blot method; assay type: cell-based
[6] = system: RS4-11; test: Antitumor activity against human RS4:11 cells xenografted in SCID mouse assessed as tumor growth regression at 5 mg/kg, iv […] administered every other day three times per week for 3 weeks relative to control; assay type: functional
Outline: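 SCID mice given 5×10⁶ RS4;11 cells in 50% Matrigel subcutaneously on the dorsal side, one tumor per mouse. Randomized at ~100 mm³, then dosed 5 mg/kg iv every other day, three times a week for 3 weeks. Tumors measured by caliper 2–3 times/week, V = LW²/2. Body weight recorded 2–3 times/week and daily toxicity checks made.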

[7] = system: Mus musculus; test: Toxicity in SCID mouse xenografted with human RS4:11 cells assessed as body weight loss at 5 mg/kg, iv […] administered every other day three times per week for 3 weeks; assay type: organism-based; details: in vivo, 504 h
Outline: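 SCID mice carried subcutaneous dorsal RS4;11 xenografts (5 × 10⁶ cells in 50% Matrigel). Once tumors reached ∼100 mm³, mice were randomized to treatment or vehicle. Dosing was 5 mg/kg iv every other day, three times weekly, for 3 weeks. Animals were checked daily for toxicity and weighed 2–3 times weekly during treatment, then at least weekly afterward.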

[8] = system: Mus musculus; test: In vivo induction of cereblon/cullin 4A-mediated BRD2 degradation in tumor of SCID mouse xenografted with human RS4:11 cells at 5 mg/kg, iv administered as single dose measured after 24 hrs by Western blot method; assay type: functional, organism-based; outline: as §2
[9] = system: MOLM-13; test: Induction of apoptosis in human MOLM13 cells at 3 to 10 nM after 24 hrs by Annexin-V/propidium iodide staining based flow cytometry; assay type: functional, cell-based
Outline: (§3)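 RS4;11 or MOLM-13 cells treated with compound for 24 h, then analyzed by flow cytometry. Cell cycle read by propidium iodide staining and apoptosis by annexin V/propidium iodide staining.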

[10] = Drug metabolism in mouse liver microsomes assessed as metabolite m3 formation at 10 uM after 20 to 40 mins in presence of beta-NADPH […]; assay type: ADME, microsome
[11] = molecular target: T2, Protein cereblon/Bromodomain-containing protein 3/Cullin-4A (Homo sapiens); test: Induction of cereblon/cullin 4A-mediated BRD3 degradation in human RS4:11 cells at 1 nM after 3 hrs in presence of BET inhibitor 4-((3-Cyclopropyl-1-ethyl-1H-pyrazol-5-yl)amino)-7-(3,5-dimethylisoxazol-4-yl)-6-methoxy-N-methyl-9H-pyrimido[4,5-b]-indole-2-carboxamide by Western blot method; assay type: cell-based
[12] = molecular target: T2, Protein cereblon/Bromodomain-containing protein 3/Cullin-4A (Homo sapiens); test: Induction of cereblon/cullin 4A-mediated BRD3 degradation in human RS4:11 cells at 1 nM after 3 hrs in presence of NAE inhibitor MLN4924 by Western blot method; assay type: cell-based
[13] = molecular target: T3, Protein cereblon/Bromodomain-containing protein 2/Cullin-4A (Homo sapiens) (UniProt P25440+Q96SW2+Q13619); test: Induction of cereblon/cullin 4A-mediated BRD2 degradation in human RS4:11 cells after 3 hrs by Western blot method; assay type: cell-based
T3 sequence (P25440 whole entry, looked up): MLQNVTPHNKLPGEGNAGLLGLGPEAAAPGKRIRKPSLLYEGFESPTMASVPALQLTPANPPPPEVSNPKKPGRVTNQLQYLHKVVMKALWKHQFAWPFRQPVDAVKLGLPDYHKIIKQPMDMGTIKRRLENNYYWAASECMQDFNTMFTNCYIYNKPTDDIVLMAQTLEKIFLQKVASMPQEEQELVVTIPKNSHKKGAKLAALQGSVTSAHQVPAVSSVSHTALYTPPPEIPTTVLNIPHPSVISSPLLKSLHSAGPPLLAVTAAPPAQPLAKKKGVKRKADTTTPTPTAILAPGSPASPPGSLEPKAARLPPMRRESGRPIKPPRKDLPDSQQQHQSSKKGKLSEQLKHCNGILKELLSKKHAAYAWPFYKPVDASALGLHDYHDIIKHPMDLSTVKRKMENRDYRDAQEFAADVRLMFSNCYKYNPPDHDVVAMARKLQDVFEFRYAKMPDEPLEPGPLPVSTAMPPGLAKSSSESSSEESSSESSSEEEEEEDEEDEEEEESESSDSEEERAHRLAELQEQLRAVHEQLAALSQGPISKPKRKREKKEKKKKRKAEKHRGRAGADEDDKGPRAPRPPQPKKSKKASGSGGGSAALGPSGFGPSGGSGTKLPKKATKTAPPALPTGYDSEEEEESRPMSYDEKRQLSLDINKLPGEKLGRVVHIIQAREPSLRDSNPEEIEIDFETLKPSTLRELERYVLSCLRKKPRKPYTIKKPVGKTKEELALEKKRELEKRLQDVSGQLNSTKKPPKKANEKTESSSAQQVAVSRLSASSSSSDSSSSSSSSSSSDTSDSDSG
T3 sequence (Q13619 whole entry, looked up): as the sequence (Q13619 whole entry, looked up) above
T3 sequence (Q96SW2 whole entry, looked up): as the sequence (Q96SW2 whole entry, looked up) above
Outline: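 RS4;11 cells (2 × 10⁶/well) treated for 3 h at the indicated concentrations. Lysed in RIPA with protease inhibitors and immunoblotted for BRD2, BRD3 and BRD4 with specific antibodies.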

[14] = Drug metabolism in mouse liver microsomes assessed as metabolite m1 formation at 10 uM after 20 to 40 mins in presence of beta-NADPH […]; assay type: ADME, microsome
[15] = molecular target: T3, Protein cereblon/Bromodomain-containing protein 2/Cullin-4A (Homo sapiens); test: Induction of cereblon/cullin 4A-mediated BRD2 degradation in human RS4:11 cells at 1 nM after 3 hrs in presence of proteosome inhibitor MG-132 by Western blot method; assay type: cell-based
[16] = molecular target: T1, Protein cereblon/Bromodomain-containing protein 4/Cullin-4A (Homo sapiens); test: Induction of cereblon/cullin 4A-mediated BRD4 degradation in human RS4:11 cells at 1 nM after 3 hrs in presence of NAE inhibitor MLN4924 by Western blot method; assay type: cell-based
[17] = Drug metabolism in mouse liver microsomes assessed as 4-(3-cyclopropyl-1H-pyrazol-5-ylamino)-7-(3,5-dimethylisoxazol-4-yl)-N-(5-(2-(2,6-dioxopiperidin-3-yl)-1-oxoisoindolin-4-yl)pentyl)-6-methoxy-9H-pyrimido[4,5-b]indole-2-carboxamide formation at 10 uM after 20 to 40 mins in presence of beta-NADPH […]; assay type: ADME, microsome
[18] = molecular target: T2, Protein cereblon/Bromodomain-containing protein 3/Cullin-4A (Homo sapiens); test: Induction of cereblon/cullin 4A-mediated BRD3 degradation in human RS4:11 cells at 1 nM after 3 hrs in presence of proteosome inhibitor MG-132 by Western blot method; assay type: cell-based
[19] = system: Mus musculus; test: In vivo induction of cereblon/cullin 4A-mediated BRD3 degradation in tumor of SCID mouse xenografted with human RS4:11 cells at 5 mg/kg, iv administered as single dose measured after 24 hrs by Western blot method; assay type: functional, organism-based; outline: as §2
[20] = system: MOLM-13; test: Induction of cell cycle arrest in human MOLM13 cells after 24 hrs by propidium iodide staining based flow cytometry; assay type: functional; outline: as §3
[21] = system: Mus musculus; test: In vivo induction of cereblon/cullin 4A-mediated BET degradation in tumor of SCID mouse xenografted with human RS4:11 cells assessed as downregulation of c-Myc level at 5 mg/kg, iv administered as single dose measured up to 6 hrs by Western blot method; assay type: functional, organism-based; outline: as §2
[22] = molecular target: T3, Protein cereblon/Bromodomain-containing protein 2/Cullin-4A (Homo sapiens); test: Induction of cereblon/cullin 4A-mediated BRD2 degradation in human RS4:11 cells at 1 nM after 3 hrs in presence of NAE inhibitor MLN4924 by Western blot method; assay type: cell-based
[23] = system: Mus musculus; test: Increase in PARP cleavage in tumor of SCID mouse xenografted with human RS4:11 cells at 5 mg/kg administered as single dose measured up to 6 hrs by Western blot method; assay type: functional, organism-based; outline: as §2
[24] = molecular target: T3, Protein cereblon/Bromodomain-containing protein 2/Cullin-4A (Homo sapiens); test: Induction of cereblon/cullin 4A-mediated BRD2 degradation in human RS4:11 cells at 1 nM after 3 hrs in presence of BET inhibitor 4-((3-Cyclopropyl-1-ethyl-1H-pyrazol-5-yl)amino)-7-(3,5-dimethylisoxazol-4-yl)-6-methoxy-N-methyl-9H-pyrimido[4,5-b]-indole-2-carboxamide by Western blot method; assay type: cell-based

In the case of `CCn1nc(C2CC2)cc1Nc1nc(C(=O)NCCCCCc2cccc3c2CN(C2CCC(=O)NC2=O)C3=O)nc2[nH]c3cc(-c4c(C)noc4C)c(OC)cc3c12` (centres undefined), the Activity [1] is reported as “Dose-dependent effect”, the Activity [2] is reported as “Active” and the Activity [3] is reported as “Active”. The Activity [4] was “Active”, the Activity [5] was “inactive” and the Activity [6] was >90%. For the same compound, the Activity [7] was “Non-Toxic”, the Activity [8] was “Active” and the Activity [9] was “Active”. For the same compound, the Drug metabolism [10] was “Metabolite_Detected”, the Activity [11] was “inactive” and the Activity [12] was “inactive”. The Activity [13] was “Dose-dependent effect”, the Drug metabolism [14] was “Metabolite_Detected” and the Activity [15] was “inactive”. The Activity [16] was “inactive”, the Drug metabolism [17] was “Metabolite_Detected” and the Activity [18] was “inactive”. The Activity [19] was “Active”, the Activity [20] was “Dose-dependent effect” and the Activity [21] was “Active”. The Activity [22] was “inactive”, the Activity [23] was “Active” and the Activity [24] was “inactive”.
